Activity calls are given as the source filed them. The rule behind the calls is not given here.
Assays:
HCT-15 [1] = experiment: Cytotoxicity against human HCT15 cells at 10 uM after 48 hrs by SRB assay; assay type: functional; settings: HCT-15, 48 h, read-out: GI
SF-295 [2] = experiment: Cytotoxicity against human SF295 cells at 10 uM after 48 hrs by SRB assay; assay type: functional; settings: SF-295, 48 h, read-out: GI
A549 [3] = experiment: Cytotoxicity against human A549 cells at 10 uM after 48 hrs by SRB assay; assay type: functional; settings: A549, 48 h, read-out: GI
MCF7 [4] = experiment: Cytotoxicity against human MCF7 cells at 10 uM after 48 hrs by SRB assay; assay type: functional; settings: MCF7, 48 h, read-out: GI
HEp-2 [5] = experiment: Cytotoxicity against human Hep2 cells at 10 uM after 48 hrs by SRB assay; assay type: functional; settings: HEp-2, 48 h, read-out: GI
PC-3 [6] = experiment: Cytotoxicity against human PC3 cells at 10 uM after 48 hrs by SRB assay; assay type: functional; settings: PC-3, 48 h, read-out: GI
DU-145 [7] = experiment: Cytotoxicity against human DU145 cells at 10 uM after 48 hrs by SRB assay; assay type: functional; settings: DU-145, 48 h, read-out: GI
HL-60 [8] = experiment: Cytotoxicity against human HL60 cells at 10 uM after 48 hrs by SRB assay; assay type: functional; settings: HL-60, 48 h, read-out: GI
THP-1 [9] = experiment: Cytotoxicity against human THP1 cells at 10 uM after 48 hrs by SRB assay; assay type: functional; settings: THP-1, 48 h, read-out: GI
HCT-15 [10] = experiment: Cytotoxicity against human HCT15 cells at 30 uM after 48 hrs by SRB assay; assay type: functional; settings: HCT-15, 48 h, read-out: GI
SF-295 [11] = experiment: Cytotoxicity against human SF295 cells at 30 uM after 48 hrs by SRB assay; assay type: functional; settings: SF-295, 48 h, read-out: GI
A549 [12] = experiment: Cytotoxicity against human A549 cells at 30 uM after 48 hrs by SRB assay; assay type: functional; settings: A549, 48 h, read-out: GI
MCF7 [13] = experiment: Cytotoxicity against human MCF7 cells at 30 uM after 48 hrs by SRB assay; assay type: functional; settings: MCF7, 48 h, read-out: GI
HEp-2 [14] = experiment: Cytotoxicity against human Hep2 cells at 30 uM after 48 hrs by SRB assay; assay type: functional; settings: HEp-2, 48 h, read-out: GI
PC-3 [15] = experiment: Cytotoxicity against human PC3 cells at 30 uM after 48 hrs by SRB assay; assay type: functional; settings: PC-3, 48 h, read-out: GI
DU-145 [16] = experiment: Cytotoxicity against human DU145 cells at 30 uM after 48 hrs by SRB assay; assay type: functional; settings: DU-145, 48 h, read-out: GI
HL-60 [17] = experiment: Cytotoxicity against human HL60 cells at 30 uM after 48 hrs by SRB assay; assay type: functional; settings: HL-60, 48 h, read-out: GI
THP-1 [18] = experiment: Cytotoxicity against human THP1 cells at 30 uM after 48 hrs by SRB assay; assay type: functional; settings: THP-1, 48 h, read-out: GI
HCT-15 [19] = experiment: Cytotoxicity against human HCT15 cells at 50 uM after 48 hrs by SRB assay; assay type: functional; settings: HCT-15, 48 h, read-out: GI
SF-295 [20] = experiment: Cytotoxicity against human SF295 cells at 50 uM after 48 hrs by SRB assay; assay type: functional; settings: SF-295, 48 h, read-out: GI
A549 [21] = experiment: Cytotoxicity against human A549 cells at 50 uM after 48 hrs by SRB assay; assay type: functional; settings: A549, 48 h, read-out: GI
MCF7 [22] = experiment: Cytotoxicity against human MCF7 cells at 50 uM after 48 hrs by SRB assay; assay type: functional; settings: MCF7, 48 h, read-out: GI
HEp-2 [23] = experiment: Cytotoxicity against human Hep2 cells at 50 uM after 48 hrs by SRB assay; assay type: functional; settings: HEp-2, 48 h, read-out: GI
PC-3 [24] = experiment: Cytotoxicity against human PC3 cells at 50 uM after 48 hrs by SRB assay; assay type: functional; settings: PC-3, 48 h, read-out: GI
HL-60 [25] = experiment: Cytotoxicity against human HL60 cells at 50 uM after 48 hrs by SRB assay; assay type: functional; settings: HL-60, 48 h, read-out: GI
DU-145 [26] = experiment: Cytotoxicity against human DU145 cells at 50 uM after 48 hrs by SRB assay; assay type: functional; settings: DU-145, 48 h, read-out: GI
THP-1 [27] = experiment: Cytotoxicity against human THP1 cells at 50 uM after 48 hrs by SRB assay; assay type: functional; settings: THP-1, 48 h, read-out: GI
HCT-15 [28] = experiment: Cytotoxicity against human HCT15 cells after 48 hrs by SRB assay; assay type: functional, cell-based; settings: HCT-15, 48 h
A549 [29] = experiment: Cytotoxicity against human A549 cells after 48 hrs by SRB assay; assay type: functional, cell-based; settings: A549, 48 h
SF-295 [30] = experiment: Cytotoxicity against human SF295 cells after 48 hrs by SRB assay; assay type: functional, cell-based; settings: SF-295, 48 h
MCF7 [31] = experiment: Cytotoxicity against human MCF7 cells after 48 hrs by SRB assay; assay type: functional, cell-based; settings: MCF7, 48 h
HEp-2 [32] = experiment: Cytotoxicity against human Hep2 cells after 48 hrs by SRB assay; assay type: functional, cell-based; settings: HEp-2, 48 h
PC-3 [33] = experiment: Cytotoxicity against human PC3 cells after 48 hrs by SRB assay; assay type: functional, cell-based; settings: PC-3, 48 h
DU-145 [34] = experiment: Cytotoxicity against human DU145 cells after 48 hrs by SRB assay; assay type: functional, cell-based; settings: DU-145, 48 h
HL-60 [35] = experiment: Cytotoxicity against human HL60 cells after 48 hrs by SRB assay; assay type: functional, cell-based; settings: HL-60, 48 h
THP-1 [36] = experiment: Cytotoxicity against human THP1 cells after 48 hrs by SRB assay; assay type: functional, cell-based; settings: THP-1, 48 h
THP-1 [37] = experiment: Inhibition of cell invasion in human THP1 cells at 1 to 30 uM after 24 hrs by wound-healing assay; assay type: functional, cell-based
Summary of the method: (§1)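 THP-1 monolayers (3×10⁵ cells/mL/well) were scratched with a pipette tip and washed three times with PBS. Test samples were added for 24 h, then fresh medium was added until the control wound healed. Wounds were imaged with a 10× objective at 0 h and 24 h. Migration was quantified as the distance between wound edges.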

THP-1 [38] = experiment: Inhibition of cell migration in human THP1 cells at 1 to 30 uM after 24 hrs by wound-healing assay; assay type: functional, cell-based; summary of the method: as §1
HL-60 [39] = experiment: Induction of apoptosis in human HL60 cells assessed as DNA ladder formation at 20 to 30 uM after 24 hrs by DNA agarose gel electrophoresis; assay type: functional, cell-based
Summary of the method: (§2)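 DNA fragmentation assay in HL-60 cells (2 × 10⁶ cells/well) or CV-1 cells, treated for 24 h. Cells were lysed in Tris–HCl pH 8.0/NaCl/EDTA/Triton X-100 with proteinase K (200 µg/mL) at 50 °C for 1 h, then DNase-free RNase for 90 min. DNA was phenol:chloroform extracted and ethanol precipitated. Gels were 1% agarose in TAE at 80 V for 1.5 h. Camptothecin (5 µM, 6 h) served as positive control in HL-60.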

HL-60 [40] = experiment: Induction of apoptosis in human HL60 cells assessed as DNA ladder formation after 24 hrs by DNA agarose gel electrophoresis; assay type: functional; summary of the method: as §2
CV-1 = experiment: Induction of apoptosis in african green monkey CV1 cells assessed as DNA ladder formation at 10 to 60 uM after 24 hrs by DNA agarose gel electrophoresis; assay type: cell-based; settings: chlorocebus aethiops, cv-1, 24 h; summary of the method: as §2
HL-60 [41] = experiment: Induction of apoptosis in human HL60 cells assessed as change in mitochondrial membrane potential after 24 hrs using rhodamine-123 staining by fluorescence based confocal microscopy analysis; assay type: functional, cell-based
Summary of the method: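 HL-60 cells (6 × 10⁴/mL/well) were treated for 24 h. Rhodamine-123 (1 µM) was added in serum-free medium 30 min before the end, in the dark. Cells were then washed and resuspended in PBS. Fluorescence loss was viewed by confocal microscopy with 488 nm laser excitation. Each experiment was done twice.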

THP-1 [42] = experiment: Inhibition of colony formation in human THP1 cells using crystal violet staining after 24 hrs by clonogenic assay; assay type: functional, cell-based
Summary of the method: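 THP-1 cells from log-phase culture were plated at clonogenic dilution. After 24 h they were treated for 24 h, then incubated for at least six potential divisions (colonies >50 cells). Colonies were fixed and stained with 6% glutaraldehyde plus 0.5% crystal violet for 30 min, washed with water and air-dried.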

C=C(C)[C@@H]1CC[C@]2(C(=O)O)CC[C@]3(C)[C@H](CC[C@@H]4[C@@]5(C)CC[C@H](OCc6cn(C7O[C@H](COC(C)=O)[C@H](OC(C)=O)[C@H](OC(C)=O)[C@H]7OC(C)=O)nn6)C(C)(C)[C@@H]5CC[C@]43C)[C@@H]12 (stereo not given in full)
inhibition of growth at 10 µM (HCT-15 [1]): 39%
inhibition of growth at 10 µM (SF-295 [2]): 8%
inhibition of growth at 10 µM (A549 [3]): 6%
inhibition of growth at 10 µM (MCF7 [4]): 35%
inhibition of growth at 10 µM (HEp-2 [5]): 25%
inhibition of growth at 10 µM (PC-3 [6]): 5%
inhibition of growth at 10 µM (DU-145 [7]): 8%
inhibition of growth at 10 µM (HL-60 [8]): 62%
inhibition of growth at 10 µM (THP-1 [9]): 50%
inhibition of growth at 30 µM (HCT-15 [10]): 51%
inhibition of growth at 30 µM (SF-295 [11]): 20%
inhibition of growth at 30 µM (A549 [12]): 10%
inhibition of growth at 30 µM (MCF7 [13]): 44%
inhibition of growth at 30 µM (HEp-2 [14]): 41%
inhibition of growth at 30 µM (PC-3 [15]): 32%
inhibition of growth at 30 µM (DU-145 [16]): 20%
inhibition of growth at 30 µM (HL-60 [17]): 66%
inhibition of growth at 30 µM (THP-1 [18]): 61%
inhibition of growth at 50 µM (HCT-15 [19]): 63%
inhibition of growth at 50 µM (SF-295 [20]): 39%
inhibition of growth at 50 µM (A549 [21]): 37%
inhibition of growth at 50 µM (MCF7 [22]): 52%
inhibition of growth at 50 µM (HEp-2 [23]): 58%
inhibition of growth at 50 µM (PC-3 [24]): 40%
inhibition of growth at 50 µM (HL-60 [25]): 74%
inhibition of growth at 50 µM (DU-145 [26]): 36%
inhibition of growth at 50 µM (THP-1 [27]): 72%
IC50 (HCT-15 [28]): 28 µM
IC50 (A549 [29]): > 50 µM
IC50 (SF-295 [30]): > 50 µM
IC50 (MCF7 [31]): 45 µM
IC50 (HEp-2 [32]): 40 µM
IC50 (PC-3 [33]): > 50 µM
IC50 (DU-145 [34]): > 50 µM
IC50 (HL-60 [35]): 5.5 µM
IC50 (THP-1 [36]): 50 µM

C=C(C)[C@@H]1CC[C@]2(C(=O)O)CC[C@]3(C)[C@H](CC[C@@H]4[C@@]5(C)CC[C@H](OCc6cn(-c7ccccc7C#N)nn6)C(C)(C)[C@@H]5CC[C@]43C)[C@@H]12
inhibition (THP-1 [37]): Active
inhibition (THP-1 [38]): Active
Activity (HL-60 [39]): Active
Activity (HL-60 [40]): Dose-dependent effect
MED (HL-60 [40]): 20 µM
Activity (CV-1): Non-toxic
Activity (HL-60 [41]): Dose-dependent effect
inhibition (THP-1 [42]): Dose-dependent effect
inhibition of growth at 10 µM (HCT-15 [1]): 40%
inhibition of growth at 10 µM (SF-295 [2]): 45%
inhibition of growth at 10 µM (A549 [3]): 60%
inhibition of growth at 10 µM (MCF7 [4]): 60%
inhibition of growth at 10 µM (HEp-2 [5]): 45%
inhibition of growth at 10 µM (PC-3 [6]): 34%
inhibition of growth at 10 µM (DU-145 [7]): 32%
inhibition of growth at 10 µM (HL-60 [8]): 65%
inhibition of growth at 10 µM (THP-1 [9]): 50%
inhibition of growth at 30 µM (HCT-15 [10]): 61%
inhibition of growth at 30 µM (SF-295 [11]): 66%
inhibition of growth at 30 µM (A549 [12]): 74%
inhibition of growth at 30 µM (MCF7 [13]): 81%
inhibition of growth at 30 µM (HEp-2 [14]): 59%
inhibition of growth at 30 µM (PC-3 [15]): 71%
inhibition of growth at 30 µM (DU-145 [16]): 65%
inhibition of growth at 30 µM (HL-60 [17]): 90%
inhibition of growth at 30 µM (THP-1 [18]): 89%
inhibition of growth at 50 µM (HCT-15 [19]): 89%
inhibition of growth at 50 µM (SF-295 [20]): 71%
inhibition of growth at 50 µM (A549 [21]): 79%
inhibition of growth at 50 µM (MCF7 [22]): 97%
inhibition of growth at 50 µM (HEp-2 [23]): 68%
inhibition of growth at 50 µM (PC-3 [24]): 86%
inhibition of growth at 50 µM (HL-60 [25]): 98%
inhibition of growth at 50 µM (DU-145 [26]): 84%
inhibition of growth at 50 µM (THP-1 [27]): 92%
IC50 (HCT-15 [28]): 20 µM
IC50 (A549 [29]): 5 µM
IC50 (SF-295 [30]): 15 µM
IC50 (MCF7 [31]): 4.8 µM
IC50 (HEp-2 [32]): 12 µM
IC50 (PC-3 [33]): 14 µM
IC50 (DU-145 [34]): 18 µM
IC50 (HL-60 [35]): 2.5 µM
IC50 (THP-1 [36]): 4.5 µM

Source: ChEMBL document CHEMBL2380302, “Synthesis of 3-O-propargylated betulinic acid and its 1,2,3-triazoles as potential apoptotic agents” (Eur J Med Chem, 2013)
